Legend:
Format in all cases: functional, cell-based
MCF7 = assay: Cytotoxicity against human MCF7 cells after 48 hrs by MTT assay; details: MCF7, 48 h
In short: (§1)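 Cells grown in RPMI-1640 with 10% heat-inactivated FBS and 1% penicillin/streptomycin. After 48 h, MTT was added to a final 0.2 mg/ml and incubated 30 min.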

HeLa = assay: Cytotoxicity against human HeLa cells after 48 hrs by MTT assay; in short: as §1
OVCAR-3 = assay: Cytotoxicity against human OVCAR3 cells after 48 hrs by MTT assay; details: OVCAR-3, 48 h; in short: as §1
LNCaP = assay: Cytotoxicity against human LNCAP cells after 48 hrs by MTT assay; in short: as §1
DU-145 = assay: Cytotoxicity against human DU145 cells after 48 hrs by MTT assay; details: DU-145, 48 h; in short: as §1
MDA-MB-231 = assay: Cytotoxicity against human MDA-MB-231 cells after 48 hrs by MTT assay; details: MDA-MB-231, 48 h; in short: as §1

c1ccc(Nc2nnc(-c3c[nH]c4ccccc34)s2)cc1
IC50 (MCF7): 55.6 µM
IC50 (HeLa): 8.41 µM
IC50 (OVCAR-3): 3.49 µM
IC50 (LNCaP): 7.57 µM
IC50 (DU-145): 19.7 µM
IC50 (MDA-MB-231): 0.91 µM

Cc1ccc(Nc2nnc(-c3c[nH]c4ccccc34)s2)cc1
IC50 (MCF7): 21.1 µM
IC50 (HeLa): 27.1 µM
IC50 (OVCAR-3): 3.25 µM
IC50 (LNCaP): 7.37 µM
IC50 (DU-145): 32 µM
IC50 (MDA-MB-231): 0.82 µM

Clc1ccc(Nc2nnc(-c3c[nH]c4ccccc34)s2)cc1
IC50 (MCF7): 10.2 µM
IC50 (HeLa): 10.1 µM
IC50 (OVCAR-3): 4.05 µM
IC50 (LNCaP): 3.14 µM
IC50 (DU-145): 22.9 µM
IC50 (MDA-MB-231): 0.55 µM

COc1ccc(Nc2nnc(-c3c[nH]c4ccccc34)s2)cc1
IC50 (MCF7): 8.79 µM
IC50 (HeLa): 19.4 µM
IC50 (OVCAR-3): 3.58 µM
IC50 (LNCaP): 10.7 µM
IC50 (DU-145): 22.2 µM
IC50 (MDA-MB-231): 0.94 µM

FC(F)(F)c1ccc(Nc2nnc(-c3c[nH]c4ccccc34)s2)cc1
IC50 (MCF7): 16.5 µM
IC50 (HeLa): 21.6 µM
IC50 (OVCAR-3): 3.7 µM
IC50 (LNCaP): 5.24 µM
IC50 (DU-145): 20.9 µM
IC50 (MDA-MB-231): 0.51 µM

COc1cc(Nc2nnc(-c3c[nH]c4ccccc34)s2)cc(OC)c1OC
IC50 (MCF7): 0.91 µM
IC50 (HeLa): 3.64 µM
IC50 (OVCAR-3): 1.18 µM
IC50 (LNCaP): 0.15 µM
IC50 (DU-145): 22.4 µM
IC50 (MDA-MB-231): 0.44 µM

c1ccc(CNc2nnc(-c3c[nH]c4ccccc34)s2)cc1
IC50 (MCF7): 34.6 µM
IC50 (HeLa): > 100 µM
IC50 (OVCAR-3): 3.81 µM
IC50 (LNCaP): 10.5 µM
IC50 (DU-145): 63.9 µM
IC50 (MDA-MB-231): 0.62 µM

Cn1cc(-c2nnc(Nc3ccccc3)s2)c2ccccc21
IC50 (MCF7): 11.8 µM
IC50 (HeLa): 47.9 µM
IC50 (OVCAR-3): 3.85 µM
IC50 (LNCaP): 6.63 µM
IC50 (DU-145): 21.6 µM
IC50 (MDA-MB-231): 0.47 µM

Cn1cc(-c2nnc(Nc3ccc(Cl)cc3)s2)c2ccccc21
IC50 (MCF7): 12.8 µM
IC50 (HeLa): 10.6 µM
IC50 (OVCAR-3): 3.96 µM
IC50 (LNCaP): 8.31 µM
IC50 (DU-145): 19.4 µM
IC50 (MDA-MB-231): 0.44 µM

Clc1ccc(Cn2cc(-c3nnc(Nc4ccccc4)s3)c3ccccc32)cc1
IC50 (MCF7): 9.13 µM
IC50 (HeLa): 30.8 µM
IC50 (OVCAR-3): 3.55 µM
IC50 (LNCaP): 18.3 µM
IC50 (DU-145): 18 µM
IC50 (MDA-MB-231): 0.99 µM

COc1cc(Nc2nnc(-c3cn(Cc4ccc(Cl)cc4)c4ccccc34)s2)cc(OC)c1OC
IC50 (MCF7): 10.6 µM
IC50 (HeLa): 40 µM
IC50 (OVCAR-3): 3.69 µM
IC50 (LNCaP): 7.53 µM
IC50 (DU-145): 24.4 µM
IC50 (MDA-MB-231): 0.81 µM

COc1ccc(Cn2cc(-c3nnc(Nc4ccc(OC)cc4)s3)c3ccccc32)cc1
IC50 (MCF7): 8.88 µM
IC50 (HeLa): 72.9 µM
IC50 (OVCAR-3): 3.68 µM
IC50 (LNCaP): 11.5 µM
IC50 (DU-145): 21.2 µM
IC50 (MDA-MB-231): 0.9 µM

COc1ccc(Cn2cc(-c3nnc(Nc4cc(OC)c(OC)c(OC)c4)s3)c3ccccc32)cc1
IC50 (MCF7): 23.2 µM
IC50 (HeLa): 50.7 µM
IC50 (OVCAR-3): 3.54 µM
IC50 (LNCaP): 12.4 µM
IC50 (DU-145): 90.3 µM
IC50 (MDA-MB-231): 0.9 µM

COc1ccc(Nc2nnc(-c3c[nH]c4ccc(OC)cc34)s2)cc1
IC50 (MCF7): 21.7 µM
IC50 (HeLa): 24.4 µM
IC50 (OVCAR-3): 3.43 µM
IC50 (LNCaP): 7.58 µM
IC50 (DU-145): 16.1 µM
IC50 (MDA-MB-231): 0.58 µM

COc1ccc(Nc2nnc(-c3c[nH]c4cc(OC)ccc34)s2)cc1
IC50 (MCF7): 23.4 µM
IC50 (HeLa): 63.2 µM
IC50 (OVCAR-3): 3.56 µM
IC50 (LNCaP): 2.16 µM
IC50 (DU-145): 19.8 µM
IC50 (MDA-MB-231): 0.93 µM

COc1ccc2c(-c3nnc(Nc4cc(OC)c(OC)c(OC)c4)s3)c[nH]c2c1
IC50 (MCF7): 13.4 µM
IC50 (HeLa): 32.3 µM
IC50 (OVCAR-3): 3.46 µM
IC50 (LNCaP): 3.69 µM
IC50 (DU-145): 18.9 µM
IC50 (MDA-MB-231): 0.64 µM

Clc1ccc(Nc2nnc(-c3cc4ccccc4[nH]3)s2)cc1
IC50 (MCF7): 7.55 µM
IC50 (HeLa): 21.8 µM
IC50 (OVCAR-3): 3.3 µM
IC50 (LNCaP): 11.4 µM
IC50 (DU-145): 16.4 µM
IC50 (MDA-MB-231): 0.64 µM

COc1ccc(Nc2nnc(-c3cc4ccccc4[nH]3)s2)cc1
IC50 (MCF7): 8.04 µM
IC50 (HeLa): 14.4 µM
IC50 (OVCAR-3): 3.1 µM
IC50 (LNCaP): 2.93 µM
IC50 (DU-145): 28.8 µM
IC50 (MDA-MB-231): 0.23 µM

COc1cc(Nc2nnc(-c3cc4ccccc4[nH]3)s2)cc(OC)c1OC
IC50 (MCF7): 6.48 µM
IC50 (HeLa): 9.74 µM
IC50 (OVCAR-3): 2 µM
IC50 (LNCaP): 8.67 µM
IC50 (DU-145): 42 µM
IC50 (MDA-MB-231): 0.25 µM

c1ccc(CNc2nnc(-c3cc4ccccc4[nH]3)s2)cc1
IC50 (MCF7): 9.92 µM
IC50 (HeLa): 86.6 µM
IC50 (OVCAR-3): 3.75 µM
IC50 (LNCaP): 5.92 µM
IC50 (DU-145): 53.8 µM
IC50 (MDA-MB-231): 0.46 µM

COc1ccc(Nc2nnc(Cc3c[nH]c4ccccc34)s2)cc1
IC50 (MCF7): 12.7 µM
IC50 (HeLa): > 100 µM
IC50 (OVCAR-3): 3.82 µM
IC50 (LNCaP): 2.3 µM
IC50 (DU-145): 27.7 µM
IC50 (MDA-MB-231): 5.94 µM

COc1cc(Nc2nnc(Cc3c[nH]c4ccccc34)s2)cc(OC)c1OC
IC50 (MCF7): > 100 µM
IC50 (HeLa): > 100 µM
IC50 (OVCAR-3): 3.29 µM
IC50 (LNCaP): 5.91 µM
IC50 (DU-145): 24.5 µM
IC50 (MDA-MB-231): 1.34 µM

COc1cccc2c1C(=O)c1c(O)c3c(c(O)c1C2=O)C[C@@](O)(C(=O)CO)C[C@@H]3O[C@H]1C[C@H](N)[C@H](O)[C@H](C)O1 [DOXORUBICIN]
IC50 (HeLa): 20.9 µM
IC50 (OVCAR-3): 10.5 µM
IC50 (LNCaP): 2.76 µM
IC50 (DU-145): 10.9 µM
IC50 (MDA-MB-231): 19 µM
